# Assay results: ChEMBL document CHEMBL1139611, “Structure-activity relationships of novel endomorphin-2 analogues with N-O turns induced by alpha-aminoxy acids” (Bioorg Med Chem Lett, 2005); call rule not given here
# pKi: −log10 of the molar value.
# Columns and labels:
# [1] = biological target: Opioid receptors; mu & delta (Rattus norvegicus) (UniProt P33533+P33535); assay: Selectivity ratio of Opioid receptor delta 1 to Opioid receptor mu 1; assay type: protein assay
# [2] = biological target: Delta-type opioid receptor (Rattus norvegicus, UniProt P33533); assay: Inhibition of [3H]DPDPE binding to Opioid receptor delta 1 of rat brain membrane
# Outline: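 Competition binding on Wistar rat brain synaptosomal P2 membranes in 50 mM Tris–HCl, pH 7.4. […] Delta sites were labelled with [3H]DPDPE (1 nM, Kd 2.75 nM) for 3 h at 25 °C. Nonspecific binding was taken with naloxone. Ki was derived by Cheng–Prusoff; values are means of ≥3 experiments.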
# Mu-type opioid receptor [3] = biological target: T1, Mu-type opioid receptor (Rattus norvegicus, UniProt P33535); assay: Inhibition of [3H]DAMGO binding to Opioid receptor mu 1 of rat brain membrane
# Outline: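 Rat brain synaptosomal P2 membranes from Wistar rats in 50 mM Tris-HCl, pH 7.4. […] Nonspecific binding was defined with naloxone. Ki was derived by Cheng-Prusoff. Values are means of at least three experiments.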
# [4] = biological target: Delta-type opioid receptor (Rattus norvegicus) (UniProt P33533); assay: Percent inhibition of [3H]DPDPE binding to Opioid receptor delta 1 of rat brain membrane at 10 uM; set-up: scale not given: the % may be the effect or the level left
# [5] = biological target: Delta-type opioid receptor (Rattus norvegicus) (UniProt P33533); assay: Percent decrease of maximum binding towards Opioid receptor delta 1 in rat brain membrane using [3H]DPDPE at 10 uM concentration; assay type: cell membranes; set-up: scale not given: the % may be the effect or the level left
# Mu-type opioid receptor [6] = biological target: T1, Mu-type opioid receptor; assay: Inhibition of [3H]DAMGO binding to Opioid receptor mu 1 of rat brain membrane; na= No activity.
# [7] = biological target: Mu-type opioid receptor (Rattus norvegicus) (UniProt P33535); assay: Percent inhibition of [3H]-DAMGO binding to Opioid receptor mu 1 of rat brain membrane at 10 uM; set-up: scale not given: the % may be the effect or the level left
# Chain of Mu-type opioid receptor (Rattus norvegicus) (P33535 whole entry): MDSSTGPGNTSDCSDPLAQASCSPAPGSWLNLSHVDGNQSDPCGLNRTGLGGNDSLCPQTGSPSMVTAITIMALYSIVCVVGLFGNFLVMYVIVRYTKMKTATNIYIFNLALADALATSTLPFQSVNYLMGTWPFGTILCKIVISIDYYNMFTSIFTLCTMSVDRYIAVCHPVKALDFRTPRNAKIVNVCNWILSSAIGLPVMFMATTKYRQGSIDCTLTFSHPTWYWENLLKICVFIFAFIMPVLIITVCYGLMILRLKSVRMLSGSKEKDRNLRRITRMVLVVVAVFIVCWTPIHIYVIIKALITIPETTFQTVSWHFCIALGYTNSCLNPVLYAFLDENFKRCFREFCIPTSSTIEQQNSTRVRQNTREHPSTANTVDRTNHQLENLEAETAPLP
# T1 sequence (P33535 whole entry): as above
# Chain of Delta-type opioid receptor (Rattus norvegicus) (P33533 whole entry): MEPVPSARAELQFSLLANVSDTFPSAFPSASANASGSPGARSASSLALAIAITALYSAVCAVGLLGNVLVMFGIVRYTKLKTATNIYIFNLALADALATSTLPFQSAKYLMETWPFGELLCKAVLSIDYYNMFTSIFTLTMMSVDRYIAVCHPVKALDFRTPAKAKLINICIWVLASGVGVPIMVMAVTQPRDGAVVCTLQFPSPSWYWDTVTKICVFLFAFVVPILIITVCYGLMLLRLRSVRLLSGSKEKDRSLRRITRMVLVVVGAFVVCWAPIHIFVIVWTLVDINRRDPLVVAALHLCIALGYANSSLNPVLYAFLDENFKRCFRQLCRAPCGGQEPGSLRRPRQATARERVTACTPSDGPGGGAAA
# Chain of Delta-type opioid receptor (P33533 whole entry): as above
# Chain of Opioid receptors; mu & delta (Rattus norvegicus) (P33533 whole entry, looked up): as the sequence (P33533 whole entry) above
# Chain of Opioid receptors; mu & delta (Rattus norvegicus) (P33535 whole entry, looked up): as the sequence (P33535 whole entry) above
Activity [5] [%],Ki (Mu-type opioid receptor [6]),Activity [7] [%],SMILES,Selectivity [1],pKi [2],pKi (Mu-type opioid receptor [3]),Activity [4] [%]
,,,NC(=O)[C@H](Cc1ccccc1)NC(=O)[C@H](Cc1ccccc1)NC(=O)[C@@H]1CCN(C(=O)[C@@H](N)Cc2ccc(O)cc2)C1,1020,5.08,8.08,
,,,NC(=O)[C@H](Cc1ccccc1)NC(=O)[C@@H](Cc1ccccc1)NO[C@@H]1CCCN1C(=O)[C@@H](N)Cc1ccc(O)cc1,> 17,< 5.00,6.22,30
,,,NC(=O)[C@H](Cc1ccccc1)NC(=O)[C@H](Cc1ccccc1)O/N=C/[C@@H]1CCCN1C(=O)[C@@H](N)Cc1ccc(O)cc1,4.1,4.70,3.39,
30,Not Active,,NC(=O)[C@H](Cc1ccccc1)NC(=O)[C@H](Cc1ccccc1)NC(=O)[C@H](Cc1ccccc1)NO[C@@H](N)Cc1ccc(O)cc1,,< 5.00,,
,,,NC(=O)[C@H](Cc1ccccc1)NC(=O)[C@@H](Cc1ccccc1)O/N=C/[C@@H]1CCCN1C(=O)[C@@H](N)Cc1ccc(O)cc1,9,4.43,5.39,
,,,NC(=O)[C@H](Cc1ccccc1)NC(=O)[C@H](Cc1ccccc1)NO[C@@H]1CCCN1C(=O)[C@@H](N)Cc1ccc(O)cc1,> 23,< 5.00,6.36,15
18,,22,NC(=O)[C@H](Cc1ccccc1)NC(=O)[C@H](Cc1ccccc1)NC(=O)[C@@H](Cc1ccccc1)NO[C@@H](N)Cc1ccc(O)cc1,,< 5.00,< 5.00,
